Results on one molecule are retold here after PMC11815446 (Open Heart, 2025).

Data set [1] has as its system ADP-induced platelet aggregation. Put plainly: ADP-induced platelet aggregation in whole blood, impedance aggregometry. The conditions noted are these: for mean %inhibition of platelet aggregation: all subjects. Format: in vivo, human.
The nature of data set [2]: Safety assessment, treatment emergent adverse events. Format: in vivo, human. The conditions noted are these: A n=40, B n=39. The gist of the method: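 Healthy Indian adults (18–45 y, BMI 18.50–29.90 kg/m²) were CYP2C19-genotyped at two laboratories as *1/*1 or *2/*2. Randomised two-period crossover: loading dose day 1, then once-daily maintenance doses days 2–6, with a washout of at least 14 days. The investigator recorded adverse events throughout the study, along with PT/PTT, vital signs, ECGs, haematology, blood chemistry, urinalysis and physical examinations.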

For another data set, the system named is CYP2C19. The note with it: ref 8 9; cited from earlier work.
For data set [3] the following is noted: two-step process in the liver; ref 8 9; cited from earlier work.

Structures can show the parent of a compound that is named as a salt.

On to `COC(=O)[C@H](c1ccccc1Cl)N1CCc2sccc2C1` [Clopidogrel, Hydrogen sulfate;hydron;methyl (2S)-2-(2-chlorophenyl)-2-(6,7-dihydro-4H-thieno[3,2-c]pyridin-5-yl)acetate], for which, in data set [1] (6 hours postdose (loading dose: AT-10 40 mg, clopidogrel 300 mg)), the “mean %inhibition of platelet aggregation” value turned out to be 18.53%. In data set [1] (6 hours postdose on day 6 (maintenance dose: AT-10 10 mg, clopidogrel 75 mg)), the “mean %inhibition of platelet aggregation” value is 51.19%. In addition, the “time at which inhibition of ADP-induced platelet aggregation reaches the peak” value in data set [1] (postdose) is reported as “around 6 hours”. For the same molecule, in data set [2], the “Treatment emergent adverse events: Anxiety” value is 00.0 (00.0) n (%) E; the “Treatment emergent adverse events: Cough” value is listed as 00.0 (00.0) n (%) E; the “Treatment emergent adverse events: Psychiatric disorders” value is on record as 00.0 (00.0) n (%) E; the “Treatment emergent adverse events: Respiratory, thoracic and mediastinal disorders” value was 00.0 (00.0) n (%) E. In addition, the “contribution of CYP2C19 to the first metabolic step (Step 1)” value in the data set with CYP2C19 is on record as 45%. In data set [3], the “share of the drug converted to the active metabolite H4” value was 15%.
